Measurements taken from ChEMBL document CHEMBL5058577, “EUbOPEN Chemogenomics Library 2 (Multiplex)” (2022).

Tested on: Fibroblast
Experiment: Multiplex assay against human fibroblast
Assay type: toxicity, cell-based
Method in brief: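 Live cells carried four stains from seeding: Hoechst33342, BioTracker Green Microtubule Cytoskeleton Dye, MitoTracker Red and Annexin V Alexa Fluor 680. They were imaged on a CQ1 microscope at 37°C and 5% CO2 after compound addition. Using CellPathfinder machine-learning gating, cells were split into Hoechst high-intensity objects or normal cells, normal cells into healthy, pyknosed or fragmented nuclei, and pyknosed cells into mitotic or apoptotic; tubulin, mitochondrial-mass and membrane-permeability phenotypes are per cents of healthy-nucleus cells.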

[1] = 12 h, 1 µM, compound concentration 1 uM, replicate 1
[2] = 12 h, 1 µM, compound concentration 1 uM, replicate 2
[3] = 12 h, 10 µM, compound concentration 10 uM, replicate 1
[4] = 12 h, 10 µM, compound concentration 10 uM, replicate 2
[5] = 24 h, 1 µM, compound concentration 1 uM, replicate 1
[6] = 24 h, 1 µM, compound concentration 1 uM, replicate 2
[7] = 24 h, 10 µM, compound concentration 10 uM, replicate 1
[8] = 24 h, 10 µM, compound concentration 10 uM, replicate 2
[9] = 48 h, 1 µM, compound concentration 1 uM, replicate 1
[10] = 48 h, 1 µM, compound concentration 1 uM, replicate 2
[11] = 48 h, 10 µM, compound concentration 10 uM, replicate 1
[12] = 48 h, 10 µM, compound concentration 10 uM, replicate 2

N#Cc1c(Oc2cccc(OS(=O)(=O)CCCC(F)(F)F)c2)cccc1C(F)(F)F
Population Apoptotic (%) [1]: 51%
Population Fragmented Nuclei (%) [1]: 13%
Population Healthy Nuclei (%) [1]: 63%
Population Hoechst High Intensity Objects (%) [1]: 2%
Population Membrane Permeable-Phenotype (%) [1]: 1%
Population Mitochondria Different-Phenotype (%) [1]: 7%
Population Mitotic Cells (%) [1]: 48%
Population Normal (%) [1]: 97%
Population Pyknosed Nuclei (%) [1]: 23%
Population Tubulin-Different-Phenotype (%) [1]: 38%
Total Cell Count [1]: 146
Population Apoptotic (%) [2]: 38%
Population Fragmented Nuclei (%) [2]: 27%
Population Healthy Nuclei (%) [2]: 48%
Population Hoechst High Intensity Objects (%) [2]: 7%
Population Membrane Permeable-Phenotype (%) [2]: 9%
Population Mitotic Cells (%) [2]: 61%
Population Normal (%) [2]: 92%
Population Pyknosed Nuclei (%) [2]: 24%
Population Tubulin-Different-Phenotype (%) [2]: 59%
Total Cell Count [2]: 148
Population Apoptotic (%) [3]: 31%
Population Fragmented Nuclei (%) [3]: 14%
Population Healthy Nuclei (%) [3]: 59%
Population Hoechst High Intensity Objects (%) [3]: 6%
Population Membrane Permeable-Phenotype (%) [3]: 1%
Population Mitochondria Different-Phenotype (%) [3]: 7%
Population Mitotic Cells (%) [3]: 68%
Population Normal (%) [3]: 93%
Population Pyknosed Nuclei (%) [3]: 26%
Population Tubulin-Different-Phenotype (%) [3]: 36%
Total Cell Count [3]: 180
Population Apoptotic (%) [4]: 66%
Population Fragmented Nuclei (%) [4]: 42%
Population Healthy Nuclei (%) [4]: 22%
Population Hoechst High Intensity Objects (%) [4]: 7%
Population Membrane Permeable-Phenotype (%) [4]: 13%
Population Mitochondria Different-Phenotype (%) [4]: 3%
Population Mitotic Cells (%) [4]: 33%
Population Normal (%) [4]: 92%
Population Pyknosed Nuclei (%) [4]: 35%
Population Tubulin-Different-Phenotype (%) [4]: 75%
Total Cell Count [4]: 138
Population Apoptotic (%) [5]: 50%
Population Fragmented Nuclei (%) [5]: 20%
Population Healthy Nuclei (%) [5]: 62%
Population Hoechst High Intensity Objects (%) [5]: 6%
Population Membrane Permeable-Phenotype (%) [5]: 1%
Population Mitochondria Different-Phenotype (%) [5]: 4%
Population Mitotic Cells (%) [5]: 50%
Population Normal (%) [5]: 93%
Population Pyknosed Nuclei (%) [5]: 17%
Population Tubulin-Different-Phenotype (%) [5]: 45%
Total Cell Count [5]: 148
Population Apoptotic (%) [6]: 54%
Population Fragmented Nuclei (%) [6]: 33%
Population Healthy Nuclei (%) [6]: 50%
Population Hoechst High Intensity Objects (%) [6]: 3%
Population Membrane Permeable-Phenotype (%) [6]: 5%
Population Mitochondria Different-Phenotype (%) [6]: 5%
Population Mitotic Cells (%) [6]: 45%
Population Normal (%) [6]: 96%
Population Pyknosed Nuclei (%) [6]: 16%
Population Tubulin-Different-Phenotype (%) [6]: 57%
Total Cell Count [6]: 147
Population Apoptotic (%) [7]: 44%
Population Fragmented Nuclei (%) [7]: 13%
Population Healthy Nuclei (%) [7]: 59%
Population Hoechst High Intensity Objects (%) [7]: 5%
Population Membrane Permeable-Phenotype (%) [7]: 4%
Population Mitochondria Different-Phenotype (%) [7]: 12%
Population Mitotic Cells (%) [7]: 55%
Population Normal (%) [7]: 94%
Population Pyknosed Nuclei (%) [7]: 27%
Population Tubulin-Different-Phenotype (%) [7]: 43%
Total Cell Count [7]: 174
Population Apoptotic (%) [8]: 61%
Population Fragmented Nuclei (%) [8]: 40%
Population Healthy Nuclei (%) [8]: 23%
Population Hoechst High Intensity Objects (%) [8]: 8%
Population Membrane Permeable-Phenotype (%) [8]: 18%
Population Mitochondria Different-Phenotype (%) [8]: 22%
Population Mitotic Cells (%) [8]: 38%
Population Normal (%) [8]: 91%
Population Pyknosed Nuclei (%) [8]: 36%
Population Tubulin-Different-Phenotype (%) [8]: 77%
Total Cell Count [8]: 127
Population Apoptotic (%) [9]: 60%
Population Fragmented Nuclei (%) [9]: 18%
Population Healthy Nuclei (%) [9]: 66%
Population Hoechst High Intensity Objects (%) [9]: 7%
Population Membrane Permeable-Phenotype (%) [9]: 1%
Population Mitochondria Different-Phenotype (%) [9]: 5%
Population Mitotic Cells (%) [9]: 40%
Population Normal (%) [9]: 92%
Population Pyknosed Nuclei (%) [9]: 14%
Population Tubulin-Different-Phenotype (%) [9]: 42%
Total Cell Count [9]: 145
Population Apoptotic (%) [10]: 38%
Population Fragmented Nuclei (%) [10]: 26%
Population Healthy Nuclei (%) [10]: 59%
Population Hoechst High Intensity Objects (%) [10]: 5%
Population Membrane Permeable-Phenotype (%) [10]: 13%
Population Mitochondria Different-Phenotype (%) [10]: 2%
Population Mitotic Cells (%) [10]: 61%
Population Normal (%) [10]: 94%
Population Tubulin-Different-Phenotype (%) [10]: 56%
Total Cell Count [10]: 133
Population Apoptotic (%) [11]: 52%
Population Fragmented Nuclei (%) [11]: 20%
Population Healthy Nuclei (%) [11]: 54%
Population Hoechst High Intensity Objects (%) [11]: 9%
Population Membrane Permeable-Phenotype (%) [11]: 2%
Population Mitochondria Different-Phenotype (%) [11]: 12%
Population Mitotic Cells (%) [11]: 47%
Population Normal (%) [11]: 90%
Population Pyknosed Nuclei (%) [11]: 24%
Population Tubulin-Different-Phenotype (%) [11]: 47%
Total Cell Count [11]: 172
Population Apoptotic (%) [12]: 59%
Population Fragmented Nuclei (%) [12]: 43%
Population Healthy Nuclei (%) [12]: 31%
Population Hoechst High Intensity Objects (%) [12]: 2%
Population Membrane Permeable-Phenotype (%) [12]: 23%
Population Mitochondria Different-Phenotype (%) [12]: 15%
Population Mitotic Cells (%) [12]: 40%
Population Normal (%) [12]: 97%
Population Pyknosed Nuclei (%) [12]: 25%
Population Tubulin-Different-Phenotype (%) [12]: 89%
Total Cell Count [12]: 150
